We go through two compounds from PMC3428514 (Molecular cell, 2012).

Structures are written as SMILES. Peptide text beside a SMILES is read from it.

The target in one experiment is caspase-8 (Homo sapiens, UniProt Q14790). Description: caspase-8 dimerization by Superdex 200 gel filtration. The format is biochemical. Conditions: 10 μM, 15 minutes at 30°C. Summed up: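 Recombinant caspase-8 (100 nM) incubated 15 min at 30°C with test compound at 10 μM, DMSO, or 10 μM Ac-VAD-CHO, then run on Superdex 200 gel filtration. Collected fractions analysed by SDS-PAGE with Coomassie Blue staining, and caspase activity measured in each fraction.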
For orientation: In gel filtration, larger molecules generally elute earlier.

The next experiment deals with Cdc25B. Conditions: read-out: IC50, Cdc25B; ref Vogt et al., 2003; cited from earlier work.
For a further experiment, the system named is X-IAP. The settings on record: read-out: IC50, X-IAP; ref Glover et al., 2003; cited from earlier work.

One may read the IC50 as the concentration at which inhibition is half-maximal.

caspase-8, sequence (Q14790 217-479, species assumed): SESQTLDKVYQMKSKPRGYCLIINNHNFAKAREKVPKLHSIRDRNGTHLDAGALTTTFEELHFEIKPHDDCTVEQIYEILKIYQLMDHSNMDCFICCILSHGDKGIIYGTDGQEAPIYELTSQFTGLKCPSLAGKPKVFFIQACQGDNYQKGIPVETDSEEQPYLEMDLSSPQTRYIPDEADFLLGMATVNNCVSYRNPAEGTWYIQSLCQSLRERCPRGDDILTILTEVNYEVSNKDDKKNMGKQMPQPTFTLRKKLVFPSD

Take `CC(=O)N[C@H](C(=O)N[C@@H](C)C(=O)N[C@H](C=O)CC(=O)O)C(C)C` [Ac-VAD-CHO] (Ac-Val-Ala-Asp-aldehyde): at caspase-8, the “effect on caspase-8 dimerization” value is listed as “shift to the dimeric species”.
As to `CSC(=S)NN=C(c1ccccn1)c1ccccn1.[Cu][Br]` [Comp-C], the IC50 in the experiment with Cdc25B and in the experiment on X-IAP was greater than 10 µM throughout.
